Shown are actives, neighbours in structure and some others; about 3.7% of the full set was active somewhere.
TAAR1 antag: antagonists of human TAAR1; Q96RJ0; CHO RD-HGA16 TAAR1, Fluo-8 calcium fluorescence, antagonist; inhibition, % at 3 µM; 360,000 compounds, 1.5% hits; AID 624466;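 active means inhibition above a per-plate cutoff, the mean inhibition of test compounds on that plate plus 3 SD, cut at about 49% in these data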;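 further: 0% = DMSO plus EC80 beta-PEA response and 100% = DMSO alone without agonist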
Target sequence (Q96RJ0 whole entry, looked up): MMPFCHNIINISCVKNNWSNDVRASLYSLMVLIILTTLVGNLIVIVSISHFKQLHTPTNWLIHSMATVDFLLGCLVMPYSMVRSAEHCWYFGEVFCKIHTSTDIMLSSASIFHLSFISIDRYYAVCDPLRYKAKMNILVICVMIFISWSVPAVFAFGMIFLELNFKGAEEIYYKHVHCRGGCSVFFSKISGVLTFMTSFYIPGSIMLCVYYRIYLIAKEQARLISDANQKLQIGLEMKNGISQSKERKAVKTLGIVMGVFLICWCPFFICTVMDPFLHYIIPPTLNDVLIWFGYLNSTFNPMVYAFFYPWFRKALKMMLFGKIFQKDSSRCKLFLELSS
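System: CHO RD-HGA16 cells bearing hTAAR1. Reagent: EC80 β-phenethylamine stimulus. Schedule: seeding 17-24 h prior, 75-min 37 °C, 30-min RT dye loading. Signal: Fluo-8 intracellular calcium dye fluorescence, real-time kinetic reads. Read-out: % inhibition from peak post-agonist over basal fluorescence ratio. Benchmarks: vehicle wells and EC80 agonist wells. Replicates: n of 1.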
HCV NS3 hel inh: HCV NS3 helicase inhibition. AID 1800. 290,000 compounds, 0.56% hits. inhibition, % at 10.9 µM. NS3 helicase DNA unwinding, Cy5 molecular beacon fluorescence;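 active means inhibition above the mean of all tested compounds plus 3 SD, set per campaign, cut at about 35% in these data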;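 further: 0% = DMSO wells and 100% = thioflavine S control wells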
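test system = hepatitis C virus NS3 helicase domain fragment enzyme | reagent = annealed dual-labelled DNA beacon duplex, ATP-started | times = 1 h at 25 °C | detection = Cy5 fluorescence, 0 and 60 min reads | read-out basis = percent inhibition from t60/t0 fluorescence ratio | control set = DMSO and thioflavine S | replication = one well per compound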
TAAR1 ag: agonists of human TAAR1; activation, % at 3 µM; CHO RD-HGA16 TAAR1, Fluo-8 calcium fluorescence; vehicle wells 0%, saturating PEA agonist 100%; Q96RJ0; 360,000 compounds, 0.99% hits;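 active means activation above the mean activation of all test compounds in the run plus 3 SD, cut at about 38% in these data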
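Assay system: CHO-derived RD-HGA16 cells with stable Gα16 and human TAAR1; timing: 17-24 h seeding, 75 min 37 °C dye, 30 min RT; read-out: % activation from peak over basal fluorescence ratio, DMSO-to-PEA scaled; measured by: kinetic Fluo-8 calcium fluorescence; benchmarks: low control DMSO, high control PEA (EC100); doses: 3 µM single concentration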
core dimer inh: HCV core protein dimerization inhibition; TR-FRET GST/Flag-core106 dimerization, 1536-well; inhibition, % at 5 µM; 300,000 compounds, 0.33% hits; AID 1899;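 active means inhibition above the mean of all tested compounds plus 3 SD, set per screening campaign, cut at about 45% in these data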
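Assay system: Tagged HCV core106 pair (GST and Flag) | Buffer or medium: KF-containing HEPES buffer, pH 7.45, DTT, CHAPS, BSA | Also added: Eu donor and XL665 acceptor anti-tag antibodies | Dosing: One concentration, 5 µM, in 0.5% DMSO | Timing: 4 h at 22.5 °C | Technique: TR-FRET 671 and 617 nm emission | Repeats: Singlicate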
rCAG RNA binder: r(CAG) repeat RNA binding; TO-PRO-1 dye displacement fluorescence; inhibition, % at 3 µM; 370,000 compounds, 1.3% hits;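 active means inhibition above the plate cutoff, the mean of all test compounds on that plate plus 3 SD, cut at about 35% in these data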;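 further: 0% = DMSO alone and 100% = 100 µM mitoxantrone as full dye displacement; higher means more dye released from RNA so lower well fluorescence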
NS3 helicase cf: HCV NS3 helicase inhibition, confirmation assay; NS3 helicase DNA unwinding, Cy5 molecular beacon fluorescence; shares compounds with HCV NS3 hel inh; inhibition, % at 10.9 µM; 1,600 compounds, 31% hits; AID 1943;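 active means inhibition above the mean of all tested compounds plus 3 SD, cutoff set per campaign, cut at about 36% in these data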
FID counter trip: intercalator displacement, NS3 helicase counter-screen; shares compounds with HCV NS3 hel inh; DNA fluorescent intercalator displacement, fluorescence; inhibition, % at 7.9 µM; 1,600 compounds, 4% hits; in the data active means inhibition above about 37%;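 further: 0% = vehicle and 100% = reference compound; higher means more displacement of ethidium bromide from the DNA hairpin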
DNA FID DR: DNA intercalator displacement in dose response. shares compounds with HCV NS3 hel inh. IC50, µM. fluorescent intercalator displacement from DNA, fluorescence. 120 tested, under 10 active. AID 2172; call rule not given here
An asterisk follows results filed as active.

Results for CCn1c(COc2ccccc2)nnc1SCC(=O)Nc1ccc(S(=O)(=O)Nc2cc(C)nc(C)n2)cc1 ?
rCAG RNA binder: 23

Results for Cc1noc(C)c1S(=O)(=O)N(CC(=O)NCCc1ccccc1)c1ccc(C(C)C)cc1 ?
TAAR1 antag: -14; HCV NS3 hel inh: 37*; TAAR1 ag: 1; core dimer inh: -11; rCAG RNA binder: -2; NS3 helicase cf: -9; FID counter trip: -27

How did CCOC(=O)C1Nc2ccc(Br)cc2C2C=CCC12 (stereo not drawn) do in these assays?
TAAR1 antag: -9; HCV NS3 hel inh: 39*; TAAR1 ag: 2; core dimer inh: 50*; rCAG RNA binder: 63*; NS3 helicase cf: 26; FID counter trip: -4

Results for O=C(CCC(=O)NCc1ccccc1)NCc1ccccc1 ?
TAAR1 antag: -17; HCV NS3 hel inh: 48*; TAAR1 ag: 5; core dimer inh: -10; rCAG RNA binder: 1; NS3 helicase cf: -11; FID counter trip: -3

Results for CCC(C)(C(=O)NC1CCCCC1)N(Cc1ccco1)C(=O)c1ccc2c(c1)OCO2 (stereo not drawn) ?
TAAR1 antag: 5; HCV NS3 hel inh: 36*; TAAR1 ag: -1; core dimer inh: 2; rCAG RNA binder: -9; NS3 helicase cf: -3; FID counter trip: -36

What do the screens show for `CC1(C)Cc2nc3sc(C(=O)O)c(N)c3cc2CS1`?
HCV NS3 hel inh: 48*; core dimer inh: 22; NS3 helicase cf: -11; FID counter trip: -11

How did O=C(Cn1nnc(-c2ccncc2)n1)Nc1ccc(F)cc1F do in these assays?
rCAG RNA binder: 1

How did Cc1ccc(O)c(NC(=S)NC(=O)/C=C/c2ccco2)c1 do in these assays?
TAAR1 antag: 9; HCV NS3 hel inh: -6; TAAR1 ag: 3; core dimer inh: -1; rCAG RNA binder: 24

Results for CCCCCCCCN1C(=O)[C@@H](CC(=O)N2CCN(C(=O)OCC)CC2)C[C@@]2(C(=O)OC)C1=C[C@H](C(C)C)O[C@@H]2C1CC1 ?
rCAG RNA binder: 6

What do the screens show for `CC(C)c1ccc(C(CC(=O)c2ccc(Cl)cc2)C(=O)O)cc1` (stereo not drawn)?
TAAR1 antag: -10; HCV NS3 hel inh: 37*; TAAR1 ag: 4; core dimer inh: 10; rCAG RNA binder: 45*; NS3 helicase cf: 68*; FID counter trip: -19

Results for Cc1ccc(-c2csc(Cc3nc(-c4ccc5c(c4)CCC(=O)N5)cs3)n2)cc1 ?
TAAR1 antag: 11; HCV NS3 hel inh: 40*; TAAR1 ag: 5; core dimer inh: 25; rCAG RNA binder: 20; NS3 helicase cf: -3; FID counter trip: -10

How did CCOC(=O)C1=C(O)/C(=C/c2ccc(-c3ccccc3C(=O)O)o2)SC1=Nc1ccc(C)cc1 do in these assays?
TAAR1 antag: -12; TAAR1 ag: 0; rCAG RNA binder: 28

How did O=C(O)c1ccc2c(c1)[C@@H]1C=CC[C@@H]1[C@H](c1ccccn1)N2 do in these assays?
TAAR1 antag: -12; HCV NS3 hel inh: 59*; TAAR1 ag: 1; core dimer inh: 1; rCAG RNA binder: 82*; NS3 helicase cf: 60*; FID counter trip: 3

Results for CCOc1cc(CNc2ccc(N(C)C)cc2)cc(Br)c1OCC(=O)NC(C)(C)C ?
TAAR1 antag: -23; HCV NS3 hel inh: 53*; TAAR1 ag: 4; core dimer inh: -31; rCAG RNA binder: 1; NS3 helicase cf: 16; FID counter trip: -6

How did CCC1C/C(=C/c2ccco2)C(=O)/C(=C/c2ccco2)C1 (stereo not drawn) do in these assays?
HCV NS3 hel inh: 46*; core dimer inh: 24; NS3 helicase cf: 77*; FID counter trip: 12

Results for Cc1cccc2nc(-c3ccco3)c(Nc3ccc4c(c3)OCO4)n12 ?
TAAR1 antag: -31; HCV NS3 hel inh: 40*; TAAR1 ag: 0; core dimer inh: -3; rCAG RNA binder: -5; NS3 helicase cf: 9; FID counter trip: 3

Results for Cc1noc(C)c1COc1ccccc1C(=O)Nc1cccc(S(=O)(=O)N(C)C)c1 ?
TAAR1 antag: -3; TAAR1 ag: 3; core dimer inh: -1; rCAG RNA binder: -1

How did C=CCN1C(=O)[C@@H](CC(=O)N2CCCC2)[C@]2(C(=O)OC)CCCCC=C12 do in these assays?
rCAG RNA binder: 0

Results for Nc1cc([N+](=O)[O-])ccc1O ?
TAAR1 antag: -17; HCV NS3 hel inh: 44*; TAAR1 ag: 3; core dimer inh: -19; rCAG RNA binder: 4; NS3 helicase cf: 2; FID counter trip: 17

What do the screens show for `Cc1ccc(S(=O)(=O)NN2C(=O)/C(=C/c3ccc(F)cc3)SC2=S)cc1`?
TAAR1 antag: 8; HCV NS3 hel inh: -12; TAAR1 ag: -1; core dimer inh: -2; rCAG RNA binder: 26

How did COc1ccccc1N1C(=O)CC(Nc2ccc(N3CCOCC3)cc2)C1=O (stereo not drawn) do in these assays?
TAAR1 antag: -3; HCV NS3 hel inh: 28; TAAR1 ag: 1; core dimer inh: -10; rCAG RNA binder: 13

What do the screens show for `CCC1=Nc2cc(C(=O)NCc3ccco3)ccc2Sc2ccc(Cl)cc21`?
TAAR1 antag: 1; HCV NS3 hel inh: 37*; TAAR1 ag: 4; core dimer inh: 59*; rCAG RNA binder: 12; NS3 helicase cf: -2; FID counter trip: -46

Results for Cc1nnc2sc(SCC(=O)Nc3nccs3)nn2c1=O ?
TAAR1 antag: 13; HCV NS3 hel inh: 40*; TAAR1 ag: 2; core dimer inh: 0; rCAG RNA binder: 0; NS3 helicase cf: 5; FID counter trip: 2

How did COC(=O)[C@]12C[C@H](CC(=O)NCCc3ccccc3OC)C(=O)N(Cc3ccc4c(c3)OCO4)C1=C[C@H](C(C)C)O[C@@H]2C1CC1 do in these assays?
rCAG RNA binder: 7

Results for CCOC(=O)c1sc2nc3c(SCC(=O)O)cc(C(=O)c4cc(F)ccc4O)cn3c(=O)c2c1C ?
TAAR1 antag: 4; HCV NS3 hel inh: 36*; TAAR1 ag: 0; core dimer inh: 21; rCAG RNA binder: 28; NS3 helicase cf: 52*; FID counter trip: 65*

What do the screens show for `O=C(O)c1ccc(-c2ccco2)n1Cc1ccccc1`?
TAAR1 antag: 5; HCV NS3 hel inh: 45*; TAAR1 ag: 2; core dimer inh: 0; rCAG RNA binder: 6; NS3 helicase cf: -30; FID counter trip: -5

Assay outcomes from PubChem.
